RTF Ca sens inh = cardiac RTF calcium desensitization | P19429+P45379 | IANBD-labeled cardiac RTF, Ca2+ fluorescence | inhibition, % at 7.15 µM | hit rate 0.12% among 340,000 | AID 493244;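 active = inhibition above the mean inhibition of all tested compounds plus 3 SD, cut at about 17% in these data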;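 also: assay run at fixed EC70 calcium of 1.6 mM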
Efflux pump mplx = antifungal efflux pump inhibition, Nile Red retention; S. cerevisiae Candida pump triplex; inhibition, % at 10 µM; hit rate 0.44% among 330,000; AID 485275;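 active = plate passing quality check with inhibition over a set limit, or well fluorescence over plate mean plus 4 SD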;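 also: Nile Red retained in pooled yeast measured as flow cytometry median fluorescence; higher means more Nile Red kept so more efflux inhibition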
ARNT-TACC3 inh = disrupts binding between human ARNT and TACC3. Q9Y6A5. AlphaScreen His-ARNT PAS-B/GST-TACC3 binding, luminescence; TACC3 fragment carries E629A point mutation. inhibition, % at 9.99 µM. hit rate 0.66% among 390,000;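 active = mean inhibition of replicates at least 50% and at least half of replicates each reaching 50%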
UCH37 DUB inh = inhibitors of human deubiquitinating enzyme UCH37 | Q9Y5K5 | purified proteasome/UCH37, Ub-AMC cleavage fluorescence | inhibition, % (no concentration beside the values) | hit rate 0.33% among 330,000 | AID 588478;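 active = mean inhibition over replicate wells above about 20%, limit read from the data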
Target sequence (Q9Y5K5 whole entry, looked up): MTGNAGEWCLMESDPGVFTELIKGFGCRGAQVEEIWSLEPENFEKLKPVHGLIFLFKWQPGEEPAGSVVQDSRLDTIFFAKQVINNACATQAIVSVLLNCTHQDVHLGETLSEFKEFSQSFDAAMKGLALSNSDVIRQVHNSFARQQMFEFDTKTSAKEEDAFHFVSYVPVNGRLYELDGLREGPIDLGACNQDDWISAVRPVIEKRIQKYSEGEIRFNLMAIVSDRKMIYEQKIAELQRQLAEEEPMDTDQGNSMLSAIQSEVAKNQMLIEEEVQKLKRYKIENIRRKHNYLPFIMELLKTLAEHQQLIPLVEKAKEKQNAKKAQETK
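System: Proteasome-associated human UCH37 deubiquitinase; Input: 0.15 nM proteasome in added enzyme buffer; Also added: Ub-AMC substrate from 1 µM stock; Incubation: 30 min compound-proteasome preincubation then 25 min substrate reaction, room temperature; Detection: fluorescence, ex 355 nm, em 460 nm; Read-out: % inhibition of Ub-AMC cleavage fluorescence; Benchmarks: no-proteasome and no-compound wells.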
Mot1-301 SUMO = blocks SUMOylation pathway, rescuing yeast Mot1-301 growth | S. cerevisiae Mot1-301 growth rescue, ATP luminescence, 38.5C; percent above DMSO median, 100 means doubled | growth rescue, % at 18.8 µM | hit rate 1% among 320,000;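 active = every valid replicate shows activation above 250% relative to neutral control wells; inactive = the rest, any valid replicate at or below 250%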
RTF Ca sens act = cardiac RTF calcium sensitization | hit rate 0.24% among 340,000 | activation, % at 7.2 µM | IANBD-labeled TnC RTF fluorescence at EC20 calcium; 0% EC20 calcium, 100% full calcium | P19429+P45379;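 active = activation above the mean over all tested compounds plus 3 SD, cut at about 30% in these data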;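 also: rise in fluorescence read as greater calcium sensitivity of cardiac thin filaments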
Yeast Mot1 SUMO = SUMO pathway inhibitors in yeast Mot1-301 growth | shares compounds with Mot1-301 SUMO | S. cerevisiae Mot1-301 galactose growth, ATP luminescence, 24 h; -100 = growth of slx-deleted rescue strain | growth activity, percent, % at 42 µM | 2,300 tested, under 10 active;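 active = Signal drops as the depositor expects, and the fitted half-maximal dose is no more than ten times the top valid tested dose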;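 also: more negative values mean stronger growth rescue toward the control strain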
A number is an active result; - = inactive; . = not tested or not shown; + = active, no number. Most compounds without a hit are left out; they make up all but 2.1% or so of the library.

SMILES	RTF Ca sens inh	Efflux pump mplx	ARNT-TACC3 inh	UCH37 DUB inh	Mot1-301 SUMO	RTF Ca sens act	Yeast Mot1 SUMO
COc1ccccc1C(=O)NCCNc1ccc([N+](=O)[O-])cc1Cl	-	-	-	-	456	-	-
N#C/C(=C\c1ccncc1)c1nc2ccccc2[nH]1	.	.	-	-	.	.	.
CCOC(=O)c1[nH]c2ccc(Br)cc2c1NC(=O)CCN1CCOCC1	-	-	-	-	413.1	-	-
COc1ccccc1NC(=O)COC(=O)CC(C)(C)CC1=NS(=O)(=O)c2ccccc2N1	-	-	-	-	396	-	-
O=C(CSc1nc(-c2ccccc2)nc2ccc(F)cc12)Nc1cccc(C(=O)O)c1	-	-	-	-	534.6	-	-
Cc1cc(C)nc(N=c2ssnc2Cl)c1	.	.	.	-	.	.	.
COc1ccc(C(=O)CC(=O)C(=O)Nc2ccc(C)c(Cl)c2)cc1	-	-	-	-	918.2	-	-
COc1ccc(-c2noc(CSc3nc(-c4ccccc4)cc(=O)[nH]3)n2)cc1OC	-	-	-	-	493	-	-
CC1CCCCN1C(=O)C12CCC(C)(C(=NO)C1)C2(C)C (centres undefined)	.	.	.	-	.	.	.
CCOc1ccc(C(=O)Nc2ccc(C(F)(F)F)n(C)c2=O)cc1	-	-	.	-	+	-	-
CC(C)(c1ccccc1)c1ccc(OCCN2CCOCC2)cc1	-	-	-	-	444	-	-
CCCCCCNc1c(C(=O)OCC)c(=O)[nH]c2ccccc12	-	-	-	-	777.7	-	-
O=C(O)c1ccc(Cl)c(NCc2cccs2)c1	-	-	-	-	560.0	-	-
O=C(c1cnn2c(C(F)(F)F)cc(-c3ccco3)nc12)N1CCCc2ccccc21	-	-	-	-	908	-	-
O=C(c1cc(-c2ccccc2)on1)N1CCCCCC1	-	-	-	-	-	-	.
O=C(O)c1ccc(CNC(=O)c2ccccc2NC(=O)c2ccc([N+](=O)[O-])cc2)cc1	-	-	-	-	713	-	-
O=C(c1ccc(-c2ccccc2)cc1)C1CCCN(Cc2ccncc2)C1 (centres undefined)	-	-	-	-	365	-	-
COc1ccccc1N1CCN(C(=O)C2CCN(S(=O)(=O)c3ccc(C)cc3)CC2)CC1	-	-	-	-	989	-	-
CCOc1ccc(NC(=O)CC2C(=O)N(c3ccccc3)C(=S)N2Cc2ccccn2)cc1 (centres undefined)	-	-	-	-	+	-	-
COc1ccc(C=NN2C(=O)CSC2=S)cc1Br	.	.	.	-	.	.	.
CCOC(=O)c1ccc(NC(=O)CC2Sc3ncnn3C2=O)cc1 (centres undefined)	-	-	-	-	673.7	-	-
CC(=O)Nc1ccc(S(=O)(=O)Nc2ccccn2)cc1	-	-	-	-	-	-	.
CC(=O)N1CCN(CC(O)COc2ccc(OCc3ccccc3)cc2)CC1 (centres undefined)	-	-	-	-	402	-	-
CC(=NNC(=O)Cc1ccc(Cl)cc1)c1ccccc1O	.	.	.	-	.	.	.
O=C(CSc1nnc(-c2ccccc2Cl)o1)Oc1ccc(Br)cc1	-	-	-	.	501	-	-
SMILES	RTF Ca sens inh	Efflux pump mplx	ARNT-TACC3 inh	UCH37 DUB inh	Mot1-301 SUMO	RTF Ca sens act	Yeast Mot1 SUMO
CS(=O)(=O)N1CCCC(C(=O)Nc2ccc(F)cc2F)C1 (centres undefined)	-	-	-	-	+	-	-
O=C(NN=C/C=C/c1ccco1)C1COc2ccccc2O1 (centres undefined)	.	.	.	-	.	.	.
CCC(c1nnnn1C1CCCC1)N1CCN(c2cccc(OC)c2)CC1 (centres undefined)	.	-	.	-	747	.	-
Cc1nc2ccccc2c(=O)n1N=Cc1ccc(O)cc1O	.	.	.	-	.	.	.
O=C(NN=Cc1ccco1)C1(O)c2ccccc2-c2ccccc21	.	.	.	-	.	.	.
CCOC(=O)CCSc1nc(-c2ccc3c(c2)OCO3)cc(C(F)(F)F)c1C#N	-	-	-	-	-	-	.
Cc1ccc(C(C(=O)Nc2ccc3c(c2)OCO3)N(C)C(=O)/C=C\c2ccc3c(c2)OCO3)cc1 (centres undefined)	-	-	-	-	383	-	-
O=C1c2cccc3c(N4CCCCC4)ccc(c23)C(=O)N1CCO	-	-	-	-	423.8	75.6	-
CC(=O)Nc1ccc(C=NNc2nc3ccccc3s2)cc1	.	.	.	-	.	.	.
Cc1ccc(C(C)C)c(OCC(=O)NN2C(=O)c3ccccc3C2=O)c1	-	-	-	-	-	-	.
COc1ccc(S(=O)(=O)N2CCc3cc4c(cc3C2C)OCCCO4)cc1 (centres undefined)	-	-	-	-	599.9	-	-
COc1cc(C(=O)COC(=O)c2cc([N+](=O)[O-])ccc2N2CCOCC2)ccc1OC(F)F	-	-	-	-	662.4	-	-
CCCCc1nnc(NC(=O)c2ccc(N3CCCC3=O)cc2)s1	-	-	.	-	-	-	.
CCCSC1=N/C(=C/c2ccsc2)C(=O)N1c1ccccc1	-	-	-	-	-	-	.
O=C(NN=Cc1ccco1)c1cccc(NC(=O)c2ccccc2Cl)c1	.	.	.	-	.	.	.
c1ccc(CN2CCN(c3nc(-c4ccccn4)nc4ccccc34)CC2)cc1	-	-	-	-	-	-	.
Cc1nnc(SCC(=O)NN=Cc2cc(Cl)c(O)c(Cl)c2)s1	.	.	.	-	.	.	.
O=C(CC(c1ccccc1)c1ccccc1)NCCOCc1ccccc1	-	-	-	-	403	-	-
CC(=NNC(=O)c1ccncc1)c1cccc(NC(=O)c2ccc(Cl)s2)c1	.	.	.	-	.	.	.
Cc1cccc(N2C(=O)/C(=C/c3cccnc3)SC2=S)c1	-	-	-	-	938.5	-	-
COC(=O)c1ccccc1N(C)S(C)(=O)=O	-	-	-	-	563.2	-	-
CCCCN(C(=O)CSc1nnc2ccccn12)c1c(N)n(Cc2ccccc2)c(=O)[nH]c1=O	-	-	-	-	-	-	.
CCN(CC)c1ccc(/C=N/NC(=O)OC(C)(C)C)cc1	-	-	-	.	568.1	-	-
Cc1cc(C)c2cc(C)c3nnc(SCC(=O)NCc4ccc5c(c4)OCO5)n3c2c1	-	-	-	-	621	-	-
Cc1ccc(C)c(N2CCN(C(c3ccncc3)c3nnnn3Cc3ccccc3)CC2)c1 (centres undefined)	-	-	-	-	422	-	-
CNC(=O)N/N=C(\N)c1ccccn1	-	-	-	.	-	-	.
NC(=NOC(=O)c1ccc(Cl)cc1[N+](=O)[O-])c1ccccn1	.	.	.	-	.	.	.
CCCOc1ccccc1C1NC(=O)NC(C)=C1C(=O)OCCOCC (centres undefined)	-	-	-	-	565	-	-
COc1ccc(Nc2oc(-c3cccs3)nc2C#N)cc1	-	-	.	-	918	-	-
O=C(NCc1nc(-c2ccccc2)no1)c1cccs1	-	-	-	-	499	-	-

Screens: PubChem BioAssay, several laboratories
